Experimental data reported in ChEMBL document CHEMBL1926667, “The synthesis of 2-nitroaryl-1,2,3,4-tetrahydroisoquinolines, nitro-substituted 5,6-dihydrobenzimidazo[2,1-a]isoquinoline N-oxides and related heterocycles as potential bioreducible substrates for the enzymes NAD(P)H: quinone oxidoreductase 1 and E. coli nitroreductase” (Bioorg Med Chem Lett, 2011).

Assays:
Escherichia coli [1] = assay: Activation of Escherichia coli nitroreductase assessed as specific activity per mg of protein at 100 uM by measuring decrease in substrate concentration by HPLC analysis
In short: (§1)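 Reduction by human NQO1 or E. coli NR followed by the disappearance of substrate over time; specific activity is the rate of substrate reduction at 37 °C. Relative activity is the specific activity compared with CB-1954.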

Escherichia coli [2] = assay: Activation of Escherichia coli nitroreductase assessed as decrease in substrate concentration at 100 uM by HPLC analysis relative to CB-1954; in short: as §1
[3] = target: NAD(P)H dehydrogenase [quinone] 1 (Homo sapiens) (UniProt P15559); assay: Activation of human NQO1 assessed as specific activity per mg of protein at 100 uM by measuring decrease in substrate concentration by HPLC analysis; in short: as §1
NAD(P)H dehydrogenase [quinone] 1 (Homo sapiens), sequence (P15559 whole entry): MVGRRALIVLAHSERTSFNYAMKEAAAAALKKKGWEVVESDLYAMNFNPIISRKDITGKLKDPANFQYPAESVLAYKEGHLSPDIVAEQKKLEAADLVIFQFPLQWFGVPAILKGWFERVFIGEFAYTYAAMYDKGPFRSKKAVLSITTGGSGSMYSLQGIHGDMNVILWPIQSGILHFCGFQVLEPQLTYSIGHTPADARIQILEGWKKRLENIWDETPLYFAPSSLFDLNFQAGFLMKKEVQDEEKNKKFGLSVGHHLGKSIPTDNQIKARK

[4] = target: NAD(P)H dehydrogenase [quinone] 1 (Homo sapiens) (UniProt P15559); assay: Activation of human NQO1 assessed as decrease in substrate concentration at 100 uM by HPLC analysis relative to CB-1954; in short: as §1
Escherichia coli [5] = assay: Activation of Escherichia coli nitroreductase assessed as specific activity per mg of protein at 100 uM by measuring decrease in NADH concentration
In short: (§2)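 Human NQO1 or E. coli NR reduction followed by the fall in NADH concentration over time; specific activity is the rate of reduction per enzyme at 37 °C. Relative values are the specific activity compared with CB-1954.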

Escherichia coli [6] = assay: Activation of Escherichia coli nitroreductase assessed as decrease in NADH concentration at 100 uM relative to CB-1954; in short: as §2
Escherichia coli [7] = assay: Activation of Escherichia coli nitroreductase assessed as specific activity per mg of protein at 50 uM by measuring decrease in substrate concentration by HPLC analysis
In short: (§3)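 Used for poorly soluble substrates: 50 µM compound in buffer (10 mM phosphate, pH 7) with 10% DMSO, incubated with human NQO1 or E. coli NR at 37 °C. Substrate disappearance was monitored over time. Rates assume a 50 µM starting concentration and no DMSO effect on the enzyme. Relative activity is compared with CB-1954.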

[8] = target: NAD(P)H dehydrogenase [quinone] 1 (Homo sapiens) (UniProt P15559); assay: Activation of human NQO1 assessed as specific activity per mg of protein at 50 uM by measuring decrease in substrate concentration by HPLC analysis relative to CB-1954; in short: as §3
[9] = target: NAD(P)H dehydrogenase [quinone] 1 (Homo sapiens) (UniProt P15559); assay: Activation of human NQO1 assessed as specific activity per mg of protein at 50 uM by measuring decrease in substrate concentration by HPLC analysis; in short: as §3
[10] = Solubility of the compound at 100 uM in sodium phosphate buffer with 10% DMSO and 500 uM NADH at pH 7; type: physicochemical; details: pH 7, 100 µM
Escherichia coli [11] = assay: Activation of Escherichia coli nitroreductase assessed as specific activity per mg of protein at 50 uM by measuring decrease in substrate concentration by HPLC analysis relative to CB-1954; in short: as §3
[12] = Solubility of the compound in 10 mM phosphate buffer with 10% DMSO at pH 7; type: physicochemical

Row | SMILES | Activity (Escherichia coli [1]) [µmol/min] | fold change (FC) (Escherichia coli [2]) | Activity [3] [µmol/min] | fold change (FC) [4] | further results
1 | O=[N+]([O-])c1cnc2c(c1)[n+]([O-])c1n2CCc2ccccc2-1 | 54 | 29 | 0.17 | 27.4 | –
2 | O=[N+]([O-])c1ccc2c(c1)-c1n(c3ccc([N+](=O)[O-])cc3[n+]1[O-])CC2 | – | – | < 0.001 | < 0.16 | Activity (Escherichia coli [5]): 1.3 µmol/min; fold change (FC) (Escherichia coli [6]): 0.6
3 | O=C(O)c1cc([N+](=O)[O-])cc([N+](=O)[O-])c1N1CCc2ccccc2C1 | 4.22 | 2.3 | 0.011 | 1.8 | –
4 | O=[N+]([O-])c1cc([N+](=O)[O-])c(N2CCc3ccccc3C2)c(C(F)(F)F)c1 | 41.5 | 22.3 | 0.11 | 17.7 | –
5 | O=[N+]([O-])c1ccc2c(c1)CN(c1c([N+](=O)[O-])cc([N+](=O)[O-])cc1C(F)(F)F)CC2 | – | – | – | – | Activity (Escherichia coli [7]): 2.39 µmol/min; fold change (FC) [8]: 12.3; Activity [9]: 0.076 µmol/min; solubility [10]: Insoluble; fold change (FC) (Escherichia coli [11]): 1.3
6 | O=[N+]([O-])c1ccc(N2CCc3ccccc3C2)c([N+](=O)[O-])c1 | 0.44 | 0.2 | < 0.001 | < 0.16 | –
7 | O=[N+]([O-])c1cc(C(F)(F)F)c2c(c1)[n+]([O-])c1n2CCc2c-1cccc2[N+](=O)[O-] | < 0.001 | < 0.001 | < 0.001 | < 0.16 | –
8 | NC(=O)c1cc([N+](=O)[O-])cc2c1n1c([n+]2[O-])-c2ccccc2CC1 | – | – | < 0.001 | < 0.16 | Activity (Escherichia coli [5]): 1.62 µmol/min; fold change (FC) (Escherichia coli [6]): 0.9
9 | NC(=O)c1cc2c(cc1[N+](=O)[O-])[n+]([O-])c1n2CCc2c-1cccc2[N+](=O)[O-] | < 0.001 | < 0.001 | < 0.001 | < 0.16 | –
10 | O=C(O)c1cc([N+](=O)[O-])c(N2CCc3ccccc3C2)c([N+](=O)[O-])c1 | 0.02 | 0.01 | < 0.001 | < 0.16 | –
11 | O=[N+]([O-])c1cnc(N2CCc3ccccc3C2)c([N+](=O)[O-])c1 | 1.49 | 0.8 | 0.013 | 2.1 | –
12 | NC(=O)c1cc([N+](=O)[O-])c(N2CCc3ccccc3C2)c([N+](=O)[O-])c1 | < 0.001 | < 0.001 | < 0.001 | < 0.16 | –
13 | NC(=O)c1cc([N+](=O)[O-])cc([N+](=O)[O-])c1N1CCc2ccccc2C1 | – | – | 0.053 | 8.6 | Activity (Escherichia coli [5]): 2.82 µmol/min; fold change (FC) (Escherichia coli [6]): 1.5
14 | NC(=O)c1cc(N2CC2)c([N+](=O)[O-])cc1[N+](=O)[O-] | 1.86 | – | – | – | Activity (10'-3umol/min) [3]: 6.2
15 | O=[N+]([O-])c1ccc2c(c1)[n+]([O-])c1n2CCc2c-1cccc2[N+](=O)[O-] | – | – | < 0.001 | < 0.16 | Activity (Escherichia coli [5]): 1.51 µmol/min; fold change (FC) (Escherichia coli [6]): 0.8
16 | O=[N+]([O-])c1cc([N+](=O)[O-])c(N2CCc3c(cccc3[N+](=O)[O-])C2)c(C(F)(F)F)c1 | – | – | – | – | solubility [12]: Insoluble
17 | NC(=O)c1cc2c(cc1[N+](=O)[O-])[n+]([O-])c1n2CCc2ccccc2-1 | < 0.001 | < 0.001 | < 0.001 | < 0.16 | –
18 | NC(=O)c1cc(N2CCc3ccccc3C2)c([N+](=O)[O-])cc1[N+](=O)[O-] | 4.4 | 2.4 | 0.042 | 6.8 | –
19 | O=[N+]([O-])c1ccc2c(c1)[n+]([O-])c1n2CCc2ccccc2-1 | 0.5 | 0.3 | 0.016 | 2.6 | –
